From ChEMBL document CHEMBL1134032, “Rational design, synthesis, and biological evaluation of rigid pyrrolidone analogues as potential inhibitors of prostate cancer cell growth” (Bioorg Med Chem Lett, 2001)

How the values were obtained:
[1] = target: T1, Protein kinase C epsilon type (Homo sapiens, UniProt Q02156); experiment: Inhibition of [3H]-phorbol 12,13-dibutyrate (PDBu) binding to human recombinant protein kinase C epsilon
T1 sequence (Q02156 whole entry): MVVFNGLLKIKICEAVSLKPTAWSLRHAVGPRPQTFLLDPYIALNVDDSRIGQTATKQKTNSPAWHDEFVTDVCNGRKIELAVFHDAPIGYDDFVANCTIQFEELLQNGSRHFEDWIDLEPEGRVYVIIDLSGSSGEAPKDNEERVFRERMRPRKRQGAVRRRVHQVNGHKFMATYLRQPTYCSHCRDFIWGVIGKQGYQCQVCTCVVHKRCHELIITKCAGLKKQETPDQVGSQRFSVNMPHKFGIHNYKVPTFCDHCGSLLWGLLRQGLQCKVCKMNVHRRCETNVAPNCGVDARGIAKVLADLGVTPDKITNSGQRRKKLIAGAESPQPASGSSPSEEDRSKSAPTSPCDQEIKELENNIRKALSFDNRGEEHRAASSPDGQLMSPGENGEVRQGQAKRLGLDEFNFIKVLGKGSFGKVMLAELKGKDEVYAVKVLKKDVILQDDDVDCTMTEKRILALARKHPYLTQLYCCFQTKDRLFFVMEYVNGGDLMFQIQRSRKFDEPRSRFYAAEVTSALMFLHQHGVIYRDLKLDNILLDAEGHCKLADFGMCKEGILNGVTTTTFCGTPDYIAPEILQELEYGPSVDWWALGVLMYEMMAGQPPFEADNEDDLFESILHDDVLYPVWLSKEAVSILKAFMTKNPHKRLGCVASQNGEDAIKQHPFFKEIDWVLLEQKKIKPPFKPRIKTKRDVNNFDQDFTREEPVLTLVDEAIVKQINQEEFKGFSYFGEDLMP
Summary of the method: (§1)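 Competitive displacement of [3H]PDBu binding from recombinant human PKC isozymes (alpha, beta, gamma, delta, epsilon), each tested separately. Affinity is reported as Ki in nM.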

[2] = target: Protein kinase C delta type (Homo sapiens, UniProt Q05655); experiment: Inhibition of [3H]-phorbol 12,13-dibutyrate (PDBu) binding to human recombinant protein kinase C delta; summary of the method: as §1
Protein kinase C delta type, sequence (Q05655 whole entry): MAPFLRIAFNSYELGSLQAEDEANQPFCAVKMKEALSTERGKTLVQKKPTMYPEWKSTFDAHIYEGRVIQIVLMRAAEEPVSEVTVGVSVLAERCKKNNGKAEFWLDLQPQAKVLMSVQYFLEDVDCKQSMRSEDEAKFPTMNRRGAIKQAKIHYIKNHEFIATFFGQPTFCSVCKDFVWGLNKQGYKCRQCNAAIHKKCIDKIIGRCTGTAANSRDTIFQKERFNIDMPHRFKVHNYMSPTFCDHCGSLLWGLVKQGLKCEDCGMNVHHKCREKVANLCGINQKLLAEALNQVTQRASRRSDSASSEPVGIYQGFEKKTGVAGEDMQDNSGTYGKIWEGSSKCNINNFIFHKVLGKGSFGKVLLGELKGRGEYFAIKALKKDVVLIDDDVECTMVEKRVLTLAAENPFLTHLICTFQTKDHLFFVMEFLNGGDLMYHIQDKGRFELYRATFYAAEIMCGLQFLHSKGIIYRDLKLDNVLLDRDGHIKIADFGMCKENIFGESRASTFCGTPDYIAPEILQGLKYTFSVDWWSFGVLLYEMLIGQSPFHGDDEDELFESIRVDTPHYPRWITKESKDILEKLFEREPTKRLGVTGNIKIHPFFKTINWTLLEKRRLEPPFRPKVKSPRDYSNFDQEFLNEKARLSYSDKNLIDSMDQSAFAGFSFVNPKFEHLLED

[3] = target: Protein kinase C alpha type (Homo sapiens, UniProt P17252); experiment: Inhibition of [3H]-phorbol 12,13-dibutyrate (PDBu) binding to human recombinant protein kinase C alpha; summary of the method: as §1
[4] = target: Protein kinase C gamma type (Homo sapiens, UniProt P05129); experiment: Inhibition of [3H]-phorbol 12,13-dibutyrate (PDBu) binding to human recombinant protein kinase C gamma; summary of the method: as §1
[5] = target: Protein kinase C beta type (Homo sapiens, UniProt P05771); experiment: Inhibition of [3H]-phorbol 12,13-dibutyrate (PDBu) binding to human recombinant protein kinase C beta; summary of the method: as §1
Protein kinase C beta type, sequence (P05771 whole entry): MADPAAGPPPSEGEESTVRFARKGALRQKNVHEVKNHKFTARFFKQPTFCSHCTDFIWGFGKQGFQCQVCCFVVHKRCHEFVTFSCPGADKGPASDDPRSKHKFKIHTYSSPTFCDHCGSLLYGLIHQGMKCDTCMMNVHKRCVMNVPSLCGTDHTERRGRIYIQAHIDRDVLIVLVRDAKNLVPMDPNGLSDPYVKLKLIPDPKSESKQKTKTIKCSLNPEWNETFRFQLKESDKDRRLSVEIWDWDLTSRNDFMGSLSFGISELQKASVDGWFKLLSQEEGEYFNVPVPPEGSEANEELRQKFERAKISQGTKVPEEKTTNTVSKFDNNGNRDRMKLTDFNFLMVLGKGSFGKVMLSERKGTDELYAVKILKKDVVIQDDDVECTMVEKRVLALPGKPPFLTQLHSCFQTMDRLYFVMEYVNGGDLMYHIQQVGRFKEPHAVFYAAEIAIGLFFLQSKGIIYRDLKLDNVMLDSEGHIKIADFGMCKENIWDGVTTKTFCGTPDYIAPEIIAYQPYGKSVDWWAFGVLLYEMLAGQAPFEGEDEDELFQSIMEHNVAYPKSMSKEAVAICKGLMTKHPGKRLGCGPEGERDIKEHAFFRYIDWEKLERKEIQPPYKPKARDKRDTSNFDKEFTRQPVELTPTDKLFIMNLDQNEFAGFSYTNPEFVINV

| Compound | Ki [1] [nM] | Ki [2] [nM] | Ki [3] [nM] | Ki [4] [nM] | Ki [5] [nM] |
| --- | --- | --- | --- | --- | --- |
| CCCCCCCCC#Cc1ccc2c(c1)[C@](C)(C(C)C)[C@H]1C(=O)N[C@H](CO)[C@@H]21 | 469 | 1630 | 580 | 279 | – |
| CCCCCCCCC#Cc1ccc2c(c1)C[C@@H](CO)NC(=O)[C@H](C(C)C)N2C | 40 | 114 | 23 | 43 | 70 |
| CCCCCCCCCCCCCC(=O)O[C@@H]1[C@@H](C)[C@@]2(O)[C@@H](C=C(CO)C[C@]3(O)C(=O)C(C)=C[C@@H]23)[C@@H]2C(C)(C)[C@]12OC(C)=O [PHORBOL MYRISTATE ACETATE] | 0.45 | 0.8 | – | 4.9 | 1.8 |
